From ChEMBL document CHEMBL4184251, “Potentiation of the activity of β-lactam antibiotics by farnesol and its derivatives” (Bioorg Med Chem Lett, 2018)
≈ marks a conversion by molar mass, not a printed value.

How the values were obtained:
[1] = Solubility in aqueous solution; assay type: physicochemical; settings: buffer
[2] = test system: Staphylococcus aureus; test: Antimicrobial activity against methicillin-resistant Staphylococcus aureus NRS100 by micro-dilution method; assay type: functional
How it was run: (§1)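 Broth microdilution MIC in cation-adjusted Mueller-Hinton II medium supplemented with 1% Tween-80 (CAMHB-T), needed to disperse the farnesol-type compounds. Compounds tested from 2 to 2048 μg/mL.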

[3] = test system: Staphylococcus aureus; test: Antimicrobial activity against methicillin-resistant Staphylococcus aureus NRS123 by micro-dilution method; assay type: functional; how it was run: as §1
[4] = test system: Staphylococcus aureus; test: Antimicrobial activity against methicillin-resistant Staphylococcus aureus NRS70 by micro-dilution method; assay type: functional; how it was run: as §1
[5] = test system: Staphylococcus aureus; test: Antimicrobial activity against methicillin-susceptible Staphylococcus aureus ATCC 29213 by micro-dilution method; assay type: functional; how it was run: as §1
[6] = test system: Staphylococcus aureus; test: Potentiation of ampicillin-induced antimicrobial activity against methicillin-susceptible Staphylococcus aureus ATCC 29213 at 256 ug/ml (reference value: ampicillin alone MIC = 0.5 ug/ml); assay type: functional
[7] = test system: Staphylococcus aureus; test: Potentiation of ampicillin-induced antimicrobial activity against methicillin-susceptible Staphylococcus aureus ATCC 29213 at 256 ug/ml relative to ampicillin alone; assay type: functional
[8] = test system: Staphylococcus aureus; test: Potentiation of ampicillin-induced antimicrobial activity against methicillin-resistant Staphylococcus aureus NRS100 at 256 ug/ml (reference value: ampicillin alone MIC = 16 ug/ml); assay type: functional
[9] = test system: Staphylococcus aureus; test: Potentiation of ampicillin-induced antimicrobial activity against methicillin-resistant Staphylococcus aureus NRS100 at 256 ug/ml relative to ampicillin alone; assay type: functional
[10] = test system: Staphylococcus aureus; test: Potentiation of ampicillin-induced antimicrobial activity against methicillin-resistant Staphylococcus aureus NRS70 at 256 ug/ml (reference value: ampicillin alone MIC = 16 ug/ml); assay type: functional
[11] = test system: Staphylococcus aureus; test: Potentiation of ampicillin-induced antimicrobial activity against methicillin-resistant Staphylococcus aureus NRS70 at 256 ug/ml relative to ampicillin alone; assay type: functional
[12] = test system: Staphylococcus aureus; test: Potentiation of ampicillin-induced antimicrobial activity against methicillin-resistant Staphylococcus aureus NRS123 at 256 ug/ml (reference value: ampicillin alone MIC = 12 ug/ml); assay type: functional
[13] = test system: Staphylococcus aureus; test: Potentiation of ampicillin-induced antimicrobial activity against methicillin-resistant Staphylococcus aureus NRS123 at 256 ug/ml relative to ampicillin alone; assay type: functional
[14] = test system: Staphylococcus aureus; test: Potentiation of oxacillin-induced antimicrobial activity against methicillin-susceptible Staphylococcus aureus ATCC 29213 at 256 ug/ml (reference value: oxacillin alone MIC = 0.4 ug/ml); assay type: functional
[15] = test system: Staphylococcus aureus; test: Potentiation of oxacillin-induced antimicrobial activity against methicillin-susceptible Staphylococcus aureus ATCC 29213 at 256 ug/ml relative to oxacillin alone; assay type: functional
[16] = test system: Staphylococcus aureus; test: Potentiation of oxacillin-induced antimicrobial activity against methicillin-resistant Staphylococcus aureus NRS100 at 256 ug/ml (reference value: oxacillin alone MIC = >256 ug/ml); assay type: functional
[17] = test system: Staphylococcus aureus; test: Potentiation of oxacillin-induced antimicrobial activity against methicillin-resistant Staphylococcus aureus NRS100 at 256 ug/ml relative to oxacillin alone; assay type: functional
[18] = test system: Staphylococcus aureus; test: Potentiation of oxacillin-induced antimicrobial activity against methicillin-resistant Staphylococcus aureus NRS70 at 256 ug/ml (reference value: oxacillin alone MIC = 32 ug/ml); assay type: functional
[19] = test system: Staphylococcus aureus; test: Potentiation of oxacillin-induced antimicrobial activity against methicillin-resistant Staphylococcus aureus NRS70 at 256 ug/ml relative to oxacillin alone; assay type: functional
[20] = test system: Staphylococcus aureus; test: Potentiation of oxacillin-induced antimicrobial activity against methicillin-resistant Staphylococcus aureus NRS123 at 256 ug/ml (reference value: oxacillin alone MIC = 24 ug/ml); assay type: functional
[21] = test system: Staphylococcus aureus; test: Potentiation of oxacillin-induced antimicrobial activity against methicillin-resistant Staphylococcus aureus NRS123 at 256 ug/ml relative to oxacillin alone; assay type: functional
[22] = test system: Staphylococcus aureus; test: Potentiation of oxacillin-induced antimicrobial activity against methicillin-resistant Staphylococcus aureus NRS70 at 256 ug/ml by checkerboard assay; assay type: functional
How it was run: (§2)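 Checkerboard combination of oxacillin with the farnesol-type compound. Synergy scored by the fractional inhibitory concentration index (FICI).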

[23] = test system: Staphylococcus aureus; test: Potentiation of oxacillin-induced antimicrobial activity against methicillin-resistant Staphylococcus aureus NRS100 at 256 ug/ml by checkerboard assay; assay type: functional; how it was run: as §2

With `CC(C)=CCC/C(C)=C/CC/C(C)=C/CNP(O)(O)=S` the solubility [1] was “Soluble”, the MIC [2] was 512 µg/mL (≈ 1610 µM) and the MIC [3] was 512 µg/mL (≈ 1610 µM). It also gave an MIC [4] of 512 µg/mL (≈ 1610 µM), an MIC [5] of 512 µg/mL (≈ 1610 µM) and an MIC [6] of 0.5 µg/mL. The “fold change (FC)” value [7] was 1, the MIC [8] was 3 µg/mL and the “fold change (FC)” value [9] was 5.3. The MIC [10] was 6 µg/mL, the “fold change (FC)” value [11] was 2.7 and the MIC [12] was 8 µg/mL. The “fold change (FC)” value [13] was 1.5, the MIC [14] was 0.4 µg/mL and the “fold change (FC)” value [15] was 1. The MIC [16] was 2 µg/mL, the “fold change (FC)” value [17] was over 128 and the MIC [18] was 1 µg/mL. The “fold change (FC)” value [19] was 32, the MIC [20] was 16 µg/mL and the “fold change (FC)” value [21] was 1.5. The “fractional inhibitory concentration index (FICI)” value [22] was 0.53 - 1.13 and the “fractional inhibitory concentration index (FICI)” value [23] was 0.53 - 1.13.
